Experimental data reported in ChEMBL document CHEMBL2146360, “Selection, synthesis, and anti-inflammatory evaluation of the arylidene malonate derivatives as TLR4 signaling inhibitors” (Bioorg Med Chem, 2012).
The source made the active and inactive calls. No cut-off for these calls is given here.

Tests used:
Format in all cases: cell-based
[1] = target: T1, Toll-like receptor 4 (Mus musculus, UniProt Q9QUK6); experiment: Inhibition of TLR4 in LPS-stimulated mouse RAW264.7 cells assessed as reduction of NO production after 24 hrs
T1 sequence (Q9QUK6 whole entry): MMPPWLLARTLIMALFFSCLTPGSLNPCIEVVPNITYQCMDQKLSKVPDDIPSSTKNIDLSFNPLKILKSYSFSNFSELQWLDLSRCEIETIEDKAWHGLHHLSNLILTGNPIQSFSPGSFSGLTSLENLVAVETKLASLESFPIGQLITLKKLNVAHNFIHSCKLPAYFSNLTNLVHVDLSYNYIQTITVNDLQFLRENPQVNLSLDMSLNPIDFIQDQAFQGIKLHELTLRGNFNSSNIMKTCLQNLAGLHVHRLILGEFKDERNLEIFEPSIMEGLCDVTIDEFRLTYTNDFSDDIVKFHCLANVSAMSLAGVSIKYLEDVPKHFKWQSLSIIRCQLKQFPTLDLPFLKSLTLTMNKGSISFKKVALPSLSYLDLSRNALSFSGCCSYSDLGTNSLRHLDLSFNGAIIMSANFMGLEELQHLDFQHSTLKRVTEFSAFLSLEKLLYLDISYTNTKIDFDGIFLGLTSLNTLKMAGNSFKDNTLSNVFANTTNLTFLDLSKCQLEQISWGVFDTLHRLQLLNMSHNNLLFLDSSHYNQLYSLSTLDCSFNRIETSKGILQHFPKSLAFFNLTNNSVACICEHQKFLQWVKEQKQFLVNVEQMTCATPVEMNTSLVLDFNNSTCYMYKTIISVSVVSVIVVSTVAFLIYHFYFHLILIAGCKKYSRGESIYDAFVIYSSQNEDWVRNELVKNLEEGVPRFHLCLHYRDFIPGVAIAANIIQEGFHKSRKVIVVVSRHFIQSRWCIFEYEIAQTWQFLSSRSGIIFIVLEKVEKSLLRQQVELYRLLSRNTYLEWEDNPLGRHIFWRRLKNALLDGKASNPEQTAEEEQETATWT
Method in brief: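 RAW 264.7 cells at 7.5×10^4/well were incubated 24 h, moved to fresh RPMI 1640, treated with vehicle or compound, and stimulated with LPS 20 ng/mL for 24 h. Nitrite in the medium was reacted with 2,3-diaminonaphthalene (0.05 mg/mL in 0.62 M HCl) for 15 min in the dark, NaOH was added, and […] was read at 450 nm.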

[2] = target: T2, Toll-like receptor 4 (Mus musculus) (UniProt Q9QUK6); experiment: (§1) Inhibition of TLR4 in LPS-stimulated mouse RAW264.7 cells assessed as reduction of TNFalpha production after 24 hrs by ELISA
T2 sequence (whole entry): T1 sequence (Q9QUK6 whole entry)
Method in brief: (§2)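 RAW 264.7 cells (5×10^5/well, 6-well plates) were treated with or without LPS and then with compound for 24 h. Culture supernatant was harvested and clarified, and TNF-α was measured by ELISA.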

[3] = target: T1, Toll-like receptor 4; experiment: as §1; method in brief: as §2
[4] = target: T2, Toll-like receptor 4 (Mus musculus); experiment: Inhibition of TLR4 in LPS-stimulated mouse BV2 cells assessed as reduction of NF-kappaB activation after 24 hrs by Dual-GLO luciferase assay; conditions: BV-2
Method in brief: (§3)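 BV-2 cells stably carrying an NF-κB dual-luciferase reporter were kept in DMEM/10% FBS with puromycin (3 μg/mL) and seeded at 1×10^4/well. After 24 h the medium was switched to Opti-MEM/0.5% FBS. Compound was added, followed by LPS 200 ng/mL for 24 h. Read-out was the Firefly/Renilla luciferase ratio (Dual-Glo).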

[5] = tested on: RAW264.7; experiment: Cytotoxicity against mouse RAW264.7 cells assessed as cell viability up to 10 uM after 24 hrs by WST-1 assay; conditions: raw264.7, 24 h
Method in brief: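 WST-1 viability assay: RAW 264.7 cells at 2×10^4 cells/well, cultured 24 h at 37°C, then moved to serum-free medium and treated with vehicle or compound (10 mM DMSO stocks) for 24 h. WST-1 reagent added for 30 min at 37°C; absorbance read at 490 nm.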

[6] = target: T2, Toll-like receptor 4 (Mus musculus); experiment: (§4) Inhibition of TLR4 in LPS-stimulated mouse RAW264.7 cells assessed as reduction of IL1-beta production after 24 hrs by ELISA
Method in brief: (§5)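 RAW 264.7 cells (5×10^5/well, 6-well plates) were treated with or without LPS and then with compound for 24 h. Cells were lysed and IL-1β was measured in the lysate by ELISA, normalized to total protein.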

[7] = target: T1, Toll-like receptor 4; experiment: as §4; method in brief: as §5
[8] = target: Toll-like receptor 1/2 (Mus musculus) (UniProt Q9QUN7+Q9EPQ1); experiment: Inhibition of TLR1/TLR2 in Pam3CSK4-stimulated mouse RAW264.7 cells at 0.6 uM after 24 hrs
Method in brief: (§6)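 RAW 264.7 cells were stimulated with the TLR-selective ligand named in the line, in the presence or absence of compound (0.6 μM). NO was then measured by the nitrite protocol: 7.5×10^4 cells/well, RPMI 1640, 24 h. 2,3-diaminonaphthalene was added, then NaOH, and […] read at 450 nm. Mean ±SD of 3 experiments, each run in triplicate.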

[9] = target: TLR7 and TLR8 (Mus musculus) (UniProt P58681+P58682); experiment: Inhibition of TLR7/TLR8 in R848-stimulated mouse RAW264.7 cells at 0.6 uM after 24 hrs; method in brief: as §6
TLR7 and TLR8 (Mus musculus), sequence (P58681 whole entry, looked up): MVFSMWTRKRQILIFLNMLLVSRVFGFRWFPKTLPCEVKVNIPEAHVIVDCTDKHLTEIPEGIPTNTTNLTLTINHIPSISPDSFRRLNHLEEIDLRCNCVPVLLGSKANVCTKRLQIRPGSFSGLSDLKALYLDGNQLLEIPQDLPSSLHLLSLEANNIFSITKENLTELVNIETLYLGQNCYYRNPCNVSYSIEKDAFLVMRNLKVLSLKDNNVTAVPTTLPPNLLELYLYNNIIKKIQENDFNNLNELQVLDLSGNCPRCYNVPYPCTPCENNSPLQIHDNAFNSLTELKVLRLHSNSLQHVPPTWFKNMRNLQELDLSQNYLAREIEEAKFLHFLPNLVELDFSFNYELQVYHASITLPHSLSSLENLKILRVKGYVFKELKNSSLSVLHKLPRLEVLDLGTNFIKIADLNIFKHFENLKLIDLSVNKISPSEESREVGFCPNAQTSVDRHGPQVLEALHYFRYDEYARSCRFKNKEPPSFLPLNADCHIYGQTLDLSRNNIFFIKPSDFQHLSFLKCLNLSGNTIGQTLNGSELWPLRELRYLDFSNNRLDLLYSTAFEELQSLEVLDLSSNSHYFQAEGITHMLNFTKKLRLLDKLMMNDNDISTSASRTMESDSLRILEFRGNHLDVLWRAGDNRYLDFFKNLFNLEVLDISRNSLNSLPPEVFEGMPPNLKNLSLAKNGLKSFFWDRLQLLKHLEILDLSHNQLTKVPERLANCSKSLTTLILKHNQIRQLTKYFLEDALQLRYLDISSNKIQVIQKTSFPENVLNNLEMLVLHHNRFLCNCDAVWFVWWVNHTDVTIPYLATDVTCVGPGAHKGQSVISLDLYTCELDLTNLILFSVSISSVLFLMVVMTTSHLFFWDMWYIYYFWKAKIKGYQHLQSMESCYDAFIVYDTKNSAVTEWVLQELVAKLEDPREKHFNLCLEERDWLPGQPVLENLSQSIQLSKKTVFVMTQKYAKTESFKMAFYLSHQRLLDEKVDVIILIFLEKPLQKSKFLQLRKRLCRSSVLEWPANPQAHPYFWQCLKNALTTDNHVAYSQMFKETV
TLR7 and TLR8 (Mus musculus), sequence (P58682 whole entry, looked up): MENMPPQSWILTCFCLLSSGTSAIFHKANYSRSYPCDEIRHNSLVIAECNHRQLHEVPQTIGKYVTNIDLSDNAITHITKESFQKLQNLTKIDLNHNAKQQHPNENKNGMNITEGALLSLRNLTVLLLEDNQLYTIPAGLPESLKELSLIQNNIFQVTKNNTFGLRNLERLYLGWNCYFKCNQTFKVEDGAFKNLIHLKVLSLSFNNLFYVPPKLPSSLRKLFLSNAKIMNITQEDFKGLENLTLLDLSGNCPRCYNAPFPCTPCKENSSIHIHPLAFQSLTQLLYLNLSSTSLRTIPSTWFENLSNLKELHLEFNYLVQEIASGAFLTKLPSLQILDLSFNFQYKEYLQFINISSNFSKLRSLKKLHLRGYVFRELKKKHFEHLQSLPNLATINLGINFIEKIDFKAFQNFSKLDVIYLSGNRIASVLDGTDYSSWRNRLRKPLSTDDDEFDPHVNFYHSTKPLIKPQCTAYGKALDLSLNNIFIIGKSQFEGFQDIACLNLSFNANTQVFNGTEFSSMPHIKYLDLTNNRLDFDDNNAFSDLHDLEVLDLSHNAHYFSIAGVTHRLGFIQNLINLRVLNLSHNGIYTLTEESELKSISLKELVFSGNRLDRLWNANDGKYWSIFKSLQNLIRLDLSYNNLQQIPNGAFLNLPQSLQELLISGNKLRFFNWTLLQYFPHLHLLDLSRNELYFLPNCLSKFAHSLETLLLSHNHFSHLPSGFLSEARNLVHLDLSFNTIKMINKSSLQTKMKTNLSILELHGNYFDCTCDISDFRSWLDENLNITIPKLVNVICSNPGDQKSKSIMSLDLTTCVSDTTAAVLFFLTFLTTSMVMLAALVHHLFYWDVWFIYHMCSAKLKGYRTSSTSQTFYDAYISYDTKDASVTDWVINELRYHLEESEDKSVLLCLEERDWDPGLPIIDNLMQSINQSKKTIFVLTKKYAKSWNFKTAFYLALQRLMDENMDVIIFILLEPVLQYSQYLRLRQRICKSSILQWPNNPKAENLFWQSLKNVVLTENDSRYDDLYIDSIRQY

[10] = target: T3, Toll-like receptor 3 (Mus musculus) (UniProt Q99MB1); experiment: Inhibition of TLR3 in poly(I:C)-stimulated mouse RAW264.7 cells at 0.6 uM after 24 hrs; method in brief: as §6
T3 sequence (whole entry): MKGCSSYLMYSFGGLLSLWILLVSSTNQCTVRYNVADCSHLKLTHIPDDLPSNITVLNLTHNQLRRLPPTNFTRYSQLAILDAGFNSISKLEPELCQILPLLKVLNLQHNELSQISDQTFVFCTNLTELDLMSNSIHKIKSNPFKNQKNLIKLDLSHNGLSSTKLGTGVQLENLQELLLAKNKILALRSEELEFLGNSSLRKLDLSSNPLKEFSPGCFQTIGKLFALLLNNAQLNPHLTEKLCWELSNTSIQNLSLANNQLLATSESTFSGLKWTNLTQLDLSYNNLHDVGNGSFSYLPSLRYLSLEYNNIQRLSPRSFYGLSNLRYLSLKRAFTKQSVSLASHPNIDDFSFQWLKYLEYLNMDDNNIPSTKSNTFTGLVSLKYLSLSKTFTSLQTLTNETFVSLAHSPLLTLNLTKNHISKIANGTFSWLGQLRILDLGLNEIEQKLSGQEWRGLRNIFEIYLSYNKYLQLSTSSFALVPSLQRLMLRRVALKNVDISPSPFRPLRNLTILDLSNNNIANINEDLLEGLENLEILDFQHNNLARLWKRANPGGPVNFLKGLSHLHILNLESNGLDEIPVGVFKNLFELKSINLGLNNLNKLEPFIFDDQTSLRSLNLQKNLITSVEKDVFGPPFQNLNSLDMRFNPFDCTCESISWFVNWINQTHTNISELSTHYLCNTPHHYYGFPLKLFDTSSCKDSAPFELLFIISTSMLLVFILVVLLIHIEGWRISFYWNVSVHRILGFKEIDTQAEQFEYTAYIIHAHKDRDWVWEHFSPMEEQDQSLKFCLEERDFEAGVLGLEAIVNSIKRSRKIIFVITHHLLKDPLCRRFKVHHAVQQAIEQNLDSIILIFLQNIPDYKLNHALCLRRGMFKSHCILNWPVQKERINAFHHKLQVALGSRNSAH

[11] = target: TLR2/TLR6 (Mus musculus) (UniProt Q9QUN7+Q9EPW9); experiment: Inhibition of TLR2/TLR6 in FSL1-stimulated mouse RAW264.7 cells at 0.6 uM after 24 hrs; method in brief: as §6
[12] = target: T2, Toll-like receptor 4 (Mus musculus); experiment: Inhibition of TLR4 in LPS-stimulated mouse RAW264.7 cells assessed as reduction of TNFalpha production at 3 to 10 uM after 24 hrs by ELISA; method in brief: as §2
[13] = target: T2, Toll-like receptor 4 (Mus musculus); experiment: Inhibition of TLR4 in LPS-stimulated mouse BV2 cells assessed as reduction of NF-kappaB activation up to 10 uM after 24 hrs by Dual-GLO luciferase assay; conditions: BV-2; method in brief: as §3
[14] = target: T2, Toll-like receptor 4 (Mus musculus); experiment: Inhibition of TLR4 in LPS-stimulated mouse RAW264.7 cells assessed as reduction of IL1-beta production at 3 to 10 uM after 24 hrs by ELISA; method in brief: as §5

Row | SMILES | IC50 [1] | further results
1 | COC(=O)/C=C/c1ccccc1[N+](=O)[O-] | 4530 nM | –
2 | COC(=O)C(=CC1CCCCC1)C(=O)OC | 78200 nM | –
3 | COc1ccc(C=C(C(=O)O)C(=O)O)cc1 | 1440 nM | –
4 | COC(=O)C(=Cc1ccc(OC)cc1OC)C(=O)OC | 820 nM | –
5 | COC(=O)C(=Cc1cccc(F)c1)C(=O)OC | 2530 nM | –
6 | COc1cc(/C=C/C(=O)CC(=O)/C=C/c2ccc(O)c(OC)c2)ccc1O [CURCUMIN] | 6000 nM | –
7 | O=C(O)C(=Cc1ccccc1[N+](=O)[O-])C(=O)O | 520 nM | –
8 | O=C(O)C(=Cc1ccccc1F)C(=O)O | 410 nM | –
9 | COC(=O)C(=Cc1ccc(F)cc1F)C(=O)OC | 420 nM | –
10 | COC(=O)C(Cc1ccccc1[N+](=O)[O-])C(=O)OC | > 100000 nM | inhibition [12]: inactive; inhibition [13]: inactive; inhibition [14]: inactive
11 | COC(=O)C(=Cc1cccc([N+](=O)[O-])c1)C(=O)OC | 2130 nM | –
12 | COC(=O)C(=Cc1ccc(N(C)C)cc1)C(=O)OC | 3110 nM | –

More lines, main results first:

Row | IC50 [1] | SMILES | further results
13 | 710 nM | COC(=O)C(=Cc1ccc(F)cc1)C(=O)OC | –
14 | 3720 nM | COC(=O)C(=Cc1cccc(OC)c1)C(=O)OC | –
15 | 740 nM | COC(=O)C(=Cc1ccccc1OC)C(=O)OC | –
16 | 1240 nM | COC(=O)C(=Cc1ccc(OC)cc1)C(=O)OC | –
17 | 310 nM | COC(=O)C(=Cc1ccccc1[N+](=O)[O-])C(=O)OC | inhibition [2]: Dose-dependent effect; IC50 [3]: 1540 nM; IC50 [4]: 5.92 µM; inhibition [4]: Dose-dependent effect; Activity [5]: Non-toxic; inhibition [6]: Dose-dependent effect; IC50 [7]: 420 nM; inhibition [8]: inactive; inhibition [9]: inactive; inhibition [10]: inactive; inhibition [11]: Active
18 | 820 nM | COC(=O)C(=Cc1ccccc1)C(=O)OC | –
19 | 330 nM | COC(=O)C(=Cc1ccccc1F)C(=O)OC | –
20 | 1330 nM | COC(=O)C(=Cc1ccc(C(=O)OC)cc1)C(=O)OC | –
21 | 1540 nM | COC(=O)C(=Cc1ccc(Cl)cc1)C(=O)OC | –
22 | 820 nM | COC(=O)C(=Cc1ccccc1Cl)C(=O)OC | –
23 | 820 nM | COC(=O)C(=Cc1ccc([N+](=O)[O-])cc1)C(=O)OC | –
24 | 930 nM | O=C(O)C(=Cc1ccccc1)C(=O)O | –
